Test results from ChEMBL document CHEMBL1134640, “A novel series of highly potent benzimidazole-based microsomal triglyceride transfer protein inhibitors” (J Med Chem, 2001).
Values belong to the compound of their own block, whether it stands above or below them.

How the values were obtained:
Mesocricetus auratus [1] = assay: TC lowering at 8 mg/kg was measured as % lowering of plasma TC in standard-diet-fed golden Syrian hamsters 16h postdosing.
[2] = biological target: T1, Microsomal triglyceride transfer protein large subunit (Homo sapiens, UniProt P55157); assay: (§1) In vitro inhibition of human microsomal triglyceride transfer protein in HepG2 cells using apoB secretion assay; format: cell-based
T1 sequence (P55157 whole entry): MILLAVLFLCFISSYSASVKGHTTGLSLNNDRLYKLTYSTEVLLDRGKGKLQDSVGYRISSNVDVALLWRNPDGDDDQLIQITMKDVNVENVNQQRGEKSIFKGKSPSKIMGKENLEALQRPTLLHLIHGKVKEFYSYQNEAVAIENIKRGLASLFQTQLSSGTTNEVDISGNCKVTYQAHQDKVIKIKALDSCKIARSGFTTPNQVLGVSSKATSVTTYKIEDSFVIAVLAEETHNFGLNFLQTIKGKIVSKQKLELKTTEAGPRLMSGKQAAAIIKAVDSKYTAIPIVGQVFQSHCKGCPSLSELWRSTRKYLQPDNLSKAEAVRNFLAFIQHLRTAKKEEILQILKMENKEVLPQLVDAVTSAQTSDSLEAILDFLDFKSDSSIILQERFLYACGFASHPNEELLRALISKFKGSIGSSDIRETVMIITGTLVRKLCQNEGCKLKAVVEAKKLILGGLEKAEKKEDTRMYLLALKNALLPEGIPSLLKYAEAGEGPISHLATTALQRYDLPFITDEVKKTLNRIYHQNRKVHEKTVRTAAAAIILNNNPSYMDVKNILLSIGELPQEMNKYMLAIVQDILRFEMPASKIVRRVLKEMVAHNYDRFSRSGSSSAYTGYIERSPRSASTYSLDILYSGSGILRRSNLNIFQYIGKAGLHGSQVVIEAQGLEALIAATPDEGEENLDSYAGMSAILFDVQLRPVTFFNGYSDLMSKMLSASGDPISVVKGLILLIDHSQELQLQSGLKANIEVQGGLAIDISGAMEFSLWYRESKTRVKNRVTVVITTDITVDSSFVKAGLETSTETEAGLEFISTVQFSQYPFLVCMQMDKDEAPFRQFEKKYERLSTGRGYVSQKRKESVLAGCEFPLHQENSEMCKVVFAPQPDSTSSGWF

[3] = biological target: T1, Microsomal triglyceride transfer protein large subunit; assay: In vitro inhibition of human Microsomal Triglyceride Transfer Protein, (triglyceride transfer assay)
[4] = TC lowering at dose was measured as % lowering of plasma TC in standard-diet-fed cynomolgus monkeys 16h postdosing.; format: functional, Cercopithecidae
Outline: (§2)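 Cynomolgus monkeys on standard diet received oral dosing once daily for 7 days. Plasma TC was measured 16 h postdosing. Values are percent lowering at a stated dose (mg/kg), or ED50, the dose producing 50% TC lowering.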

[5] = biological target: T1, Microsomal triglyceride transfer protein large subunit; assay: In vitro inhibition of human microsomal triglyceride transfer protein using triglyceride transfer assay
[6] = PlasmaTC lowering was determined in standard-diet-fed cynomolgus monkeys after 16h of postdosing at 10 mg/kg; format: functional, Cercopithecidae
Outline: as §2

[7] = PlasmaTC lowering was determined in standard-diet-fed cynomolgus monkeys after 16h of postdosing at 1.25 mg/kg; format: functional, Cercopithecidae
Outline: as §2

[8] = Dose required for 50% lowering of plasma TC in standard-diet-fed golden Syrian hamsters 16h postdosing; format: functional
Outline: (§3)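 Golden Syrian hamsters on standard diet were dosed orally once daily for 3 days. Plasma total cholesterol was measured 16 h after dosing. Values are percent TC lowering at a given dose (mg/kg), or ED50, the dose giving 50% plasma TC lowering.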

[9] = PlasmaTC lowering was determined in standard-diet-fed cynomolgus monkeys after 16h of postdosing at 2.5 mg/kg; format: functional, Cercopithecidae
Outline: as §2

[10] = Dose required for 50% lowering of plasma TC in standard-diet-fed cynomolgus monkeys; format: functional; conditions: Cercopithecidae
Outline: as §2

[11] = biological target: T1, Microsomal triglyceride transfer protein large subunit; assay: as §1; format: functional, cell-based
[12] = PlasmaTC lowering was determined in standard-diet-fed cynomolgus monkeys after 16h of postdosing at 5 mg/kg; format: functional, Cercopithecidae
Outline: as §2

[13] = PlasmaTC lowering was determined in standard-diet-fed cynomolgus monkeys after 16h of postdosing of at 0.1 mg/kg; format: functional, Cercopithecidae
Outline: as §2

[14] = Dose required for 50% lowering of plasma TC in standard-diet-fed golden Syrian hamsters 16h postdosing.; format: functional
Outline: as §3

[15] = PlasmaTC lowering was determined in standard-diet-fed cynomolgus monkeys after 16h of postdosing of at 1.25 mg/kg; format: functional, Cercopithecidae
Outline: as §2

[16] = PlasmaTC lowering was determined in standard-diet-fed cynomolgus monkeys after 16h of postdosing of at 0.3 mg/kg; format: functional, Cercopithecidae
Outline: as §2

[17] = Dose required for 50% lowering of plasma TC in standard-diet-fed cynomolgus monkeys 16h postdosing.; format: functional; conditions: Cercopithecidae
Outline: as §2

[18] = PlasmaTC lowering was determined in standard-diet-fed cynomolgus monkeys after 16h of postdosing of at 1 mg/kg; format: functional, Cercopithecidae
Outline: as §2

[19] = biological target: T1, Microsomal triglyceride transfer protein large subunit; assay: In vitro inhibition of human Microsomal Triglyceride Transfer Protein (triglyceride transfer assay)
[20] = PlasmaTC lowering was determined in standard-diet-fed cynomolgus monkeys after 16h of postdosing of at 2.5 mg/kg; format: functional, Cercopithecidae
Outline: as §2

[21] = ED50 represents dose required for 50% lowering of plasma TC in standard-diet-fed golden Syrian hamsters 16h postdosing.; conditions: Mesocricetus auratus
[22] = PlasmaTC lowering was determined in standard-diet-fed cynomolgus monkeys after 16h of postdosing of at 5 mg/kg; format: functional, Cercopithecidae
Outline: as §2

Mesocricetus auratus [23] = assay: PlasmaTC lowering was determined in standard-diet-fed after 16h of postdosing of at 15 mg/kg in golden Syrian hamsters
Mesocricetus auratus [24] = assay: 50% lowering of plasma TC in standard-diet-fed golden Syrian hamsters 16h postdosing. 15 mg/kg required for

IC50 [2]: 0.06 nM
IC50 [3]: 4 nM
Structure (SMILES): CC(C)c1nc2c(NC(=O)c3ccccc3-c3ccc(C(F)(F)F)cc3)cccc2n1CCCCC1(C(=O)NCC(F)(F)F)c2ccccc2-c2ccccc21
TC lowering (Mesocricetus auratus [1]): -60%
TC lowering [4]: -39%

IC50 [5]: 8 nM
IC50 [11]: 0.8 nM
Structure (SMILES): O=C(NC1CCN(CCCCC2(C(=O)NCC(F)(F)F)c3ccccc3-c3ccccc32)CC1)c1ccccc1-c1ccc(C(F)(F)F)cc1 [LOMITAPIDE]
TC lowering [6]: -88%
TC lowering [7]: -35%
ED50 [8]: 2.3 mg/kg
TC lowering [9]: -65%
ED50 [10]: 2 mg/kg
TC lowering [12]: -74%

IC50 [2]: 0.03 nM
IC50 [3]: 1 nM
Structure (SMILES): Cc1ccc2c(nc(C)n2CCCCC2(C(=O)NCC(F)(F)F)c3ccccc3-c3ccccc32)c1NC(=O)c1ccccc1-c1ccc(C(F)(F)F)cc1
TC lowering [13]: -28%
ED50 [14]: 0.28 mg/kg
TC lowering [15]: -83%
TC lowering [16]: -43%
ED50 [17]: 0.38 mg/kg
TC lowering [18]: -76%

IC50 [19]: 5 nM
IC50 [2]: 0.24 nM
Structure (SMILES): O=C(Nc1cccc2c1ncn2CCCCC1(C(=O)NCC(F)(F)F)c2ccccc2-c2ccccc21)c1ccccc1-c1ccc(C(F)(F)F)cc1
TC lowering [20]: -19%
ED50 [21]: 12 mg/kg
TC lowering [22]: -52%

IC50 [3]: 10 nM
Structure (SMILES): O=C(Nc1cccc2c1ncn2CCCC1(C(=O)NCC(F)(F)F)c2ccccc2-c2ccccc21)c1ccccc1-c1ccc(C(F)(F)F)cc1
TC lowering (Mesocricetus auratus [23]): -11%

IC50 [2]: 0.15 nM
IC50 [3]: 1 nM
Structure (SMILES): Cc1nc2c(NC(=O)c3ccccc3-c3ccc(C(F)(F)F)cc3)cccc2n1CCCCC1(C(=O)NCC(F)(F)F)c2ccccc2-c2ccccc21
ED50 [14]: 2.5 mg/kg
TC lowering [15]: -51%
TC lowering [22]: -80%

IC50 [3]: 2 nM
Structure (SMILES): CCCc1nc2c(NC(=O)c3ccccc3-c3ccc(C(F)(F)F)cc3)cccc2n1CCCCC1(C(=O)NCC(F)(F)F)c2ccccc2-c2ccccc21
TC lowering (Mesocricetus auratus [24]): -44%

IC50 [2]: 0.02 nM
IC50 [3]: 1 nM
Structure (SMILES): Cc1ccc2c(ncn2CCCCC2(C(=O)NCC(F)(F)F)c3ccccc3-c3ccccc32)c1NC(=O)c1ccccc1-c1ccc(C(F)(F)F)cc1
ED50 [14]: 3.8 mg/kg
TC lowering [20]: -68%
